Test [1] concerns MCF7. The experiment in a line: Growth inhibition of human MCF7 cells after 72 hrs by MTT assay. The test is classed as functional. The following applies: MCF7, 72 h. The procedure, abridged:
(§1)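 Cells kept in DMEM with 10% FBS, glutamine, penicillin/streptomycin at 37 °C, 5% CO2; plated in duplicate at 2500–4000 cells/well, dosed 24 h later during log growth. After 72 h drug exposure, MTT read at 540 nm. […] Assays in triplicate, standard error reported.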
A general note: Tetrazolium dyes change colour on reduction, which living cells bring about.

Test [2] is described as follows: Growth inhibition of human H460 cells after 72 hrs by MTT assay. The test is classed as functional. To be noted: NCI-H460, 72 h. The method in brief:
as §1

Test [3] can be described thus: Growth inhibition of human BE(2)-C cells after 72 hrs by MTT assay. The test is classed as functional. The procedure, abridged:
as §1

The nature of test [4]: Growth inhibition of human MIA cells after 72 hrs by MTT assay. The test is classed as functional. The method in brief:
as §1

Test [5] concerns A-431. The test can be described thus: Growth inhibition of human A431 cells after 72 hrs by MTT assay. To be noted: A-431, 72 h. The test is classed as functional. The procedure, abridged: as §1
Test [6] has as its system HT-29. The test can be described thus: Growth inhibition of human HT-29 cells after 72 hrs by MTT assay. The test is classed as functional. The following applies: HT-29, 72 h. The method in brief:
as §1

Test [7] relates to DU-145. The experiment in a line: Growth inhibition of human DU145 cells after 72 hrs by MTT assay. The test is classed as functional. To be noted: DU-145, 72 h. The method in brief: as §1
In test [8] the test system is A2780. The experiment in a line: Growth inhibition of human A2780 cells after 72 hrs by MTT assay. The test is classed as functional. The following applies: A2780, 72 h. The method in brief: as §1
The nature of test [9]: Growth inhibition of human SJ-G2 cells after 72 hrs by MTT assay. The test is classed as functional. To be noted: SJ-G2, 72 h. The method in brief: as §1
A short description of test [10]: Growth inhibition of human U87 cells after 72 hrs by MTT assay. The test is classed as functional, U-87MG ATCC. To be noted: U-87 MG. The method in brief: as §1
Test [11] in a line: Growth inhibition of mouse SMA cells after 72 hrs by MTT assay. The test is classed as functional. The method in brief: as §1

Here are results for eight molecules from ChEMBL document CHEMBL3596100, “The synthesis and biological activity of novel anthracenone-pyranones and anthracenone-furans” (Bioorg Med Chem, 2015).

Broadly, the GI50 is the concentration at which growth is held to half of that of the control. Higher therefore signals less potent growth inhibition. `Cc1cc2c(c3oc(CCC(F)(F)F)cc(=O)c13)C(=O)c1c(O)cccc1C2=O`: the GI50 in test [1] amounted to 0.28 µM; in [2] it was 0.87 µM; in test [3] it was 0.2 µM; in [4] it was 0.28 µM; in [5], 0.51 µM; in test [6], 0.94 µM. Also, the 50% growth inhibitory concentration (GI50) in [7] came to 0.29 µM; in test [8] it was 0.34 µM; in test [9] it was 0.49 µM; in test [10] it was 2.9 µM; in test [11], 0.48 µM.
On to `CCC(C)(O)c1cc2c(C)cc3c(c2oc1=O)C(=O)c1c(OC(C)C)cccc1C3=O` (stereo not drawn), for which the 50% growth inhibitory concentration (GI50) is 16 µM in test [1]; 16 µM in test [2]; 22 µM in test [3]; 14 µM in [4]; 15 µM in [5]; 11 µM in test [6]. For the same molecule, the GI50 is 26 µM in test [7]; 19 µM in [8]; 9 µM in test [9]; 25 µM in test [10]; 23 µM in [11].
`Cc1cc2c(c3oc(CCCC#N)cc13)C(=O)c1c(O)cccc1C2=O`: the GI50 in test [1] is 4.7 µM; in test [2], 15 µM; in test [3], 0.99 µM; in [4], 2.6 µM; in test [5], 13 µM; in test [6] it was 1.9 µM. Besides, the concentration for 50% growth inhibition (GI50) in [7] was 0.46 µM; in [8], 6.5 µM; in test [9], 32 µM; in test [10], 11 µM; in [11], 5.4 µM.
As for `Cc1cc2c(c3oc(CCCC#N)cc13)C(=O)c1c(OC(C)C)cccc1C2=O`, the GI50 was determined as 5.9 µM in test [1]; 9.4 µM in test [2]; 23 µM in test [3]; 10 µM in [4]; 9.8 µM in test [5]; 11 µM in [6]. Moreover, the concentration for 50% growth inhibition (GI50) in test [7] worked out at 7.7 µM; in [8], 6.4 µM; in test [9], 8.4 µM; in test [10], 6.1 µM; in test [11], 10 µM.
In the case of `CCCc1cc2c(C)cc3c(c2o1)C(=O)c1c(O)cccc1C3=O`, the GI50 in test [1] stood at 2.2 µM; in test [2], 3.1 µM; in test [3], 0.88 µM; in test [4] it was 1.7 µM; in test [5], 2.3 µM; in [6] it was 1.2 µM. Moreover, the GI50 in test [7] was found to be 0.86 µM; in test [8], 1.5 µM; in test [9] it was 1 µM; in [10], 6.6 µM; in test [11] it was 1.3 µM.
Turning to `Cc1cc2c(c3oc(=O)cc(CCCCl)c13)C(=O)c1c(OC(C)C)cccc1C2=O`, the GI50 was 8.8 µM in test [1]; 25 µM in test [2]; 27 µM in test [3]; 17 µM in [4]; 12 µM in [5]; 24 µM in [6]. Further, the GI50 in test [7] is 24 µM; in test [8] it was 12 µM; in test [9], 27 µM; in test [10], 12 µM; in [11] it was 16 µM.
Consider `Cc1cc2c(c3oc(=O)c(C(C)(C)C)cc13)C(=O)c1c(OC(C)C)cccc1C2=O`, for which the GI50 in test [1] came to 14 µM; in test [2], 20 µM; in [3] it was 33 µM; in [4], 12 µM; in [5], 17 µM; in [6], 13 µM. Besides, the GI50 was 29 µM in test [7]; 12 µM in test [8]; 12 µM in [9]; 17 µM in test [10]; 12 µM in [11].
Regarding `CCC(C)(OCc1ccccc1)c1cc2c(C)cc3c(c2oc1=O)C(=O)c1c(O)cccc1C3=O` (stereo not drawn), the GI50 was determined as 5.3 µM in test [1]; 5.1 µM in [2]; 6.7 µM in [3]; 3.9 µM in test [4]; 4 µM in [5]; 5.6 µM in [6]. Further, the GI50 in test [7] came to 8.8 µM; in test [8] it was 7 µM; in test [9] it was 3.9 µM; in test [10], 14 µM; in test [11] it was 6.1 µM.
